Measured values published in ChEMBL document CHEMBL4619772 (J Med Chem, 2020).

Experiments:
[1] = Inhibition of pseudotyped HIV/EBOV GP infected in human A549 cells assessed as reduction in virus entry measured after 48 hrs by luciferase reporter gene assay; format: cell-based, Ebolavirus; conditions: Orthoebolavirus, A549, 48 h
A549 [2] = test: Inhibition of pseudotyped HIV/EBOV GP infected in human A549 cells assessed as reduction in virus entry at 12.5 uM measured after 48 hrs by luciferase reporter gene assay relative to control; format: cell-based; conditions: Ebolavirus
Procedure, shortened: (§1)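 Low-passage A549 cells are infected with HIV-based pseudovirions carrying EBOV or MARV GP and a luciferase reporter, with or without compound at 12.5 μM. […] Toremifene is the positive control.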

[3] = Inhibition of pseudotyped HIV/MARV GP infected in human A549 cells assessed as reduction in virus entry measured after 48 hrs by luciferase reporter gene assay; format: cell-based, Marburgvirus; conditions: Orthomarburgvirus, A549, 48 h
A549 [4] = test: Inhibition of pseudotyped HIV/MARV GP infected in human A549 cells assessed as reduction in virus entry at 12.5 uM measured after 48 hrs by luciferase reporter gene assay relative to control; format: cell-based; conditions: Marburgvirus; procedure, shortened: as §1
[5] = Selectivity index, ratio of CC50 for human A549 cells to EC50 for HIV/EBOV-GP infected in human A549 cells; format: toxicity, cell-based; conditions: read-out: Ratio CC50/EC50
Procedure, shortened: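 Ratio CC50/EC50. CC50 is A549 cytotoxicity by CellTiter 96 aqueous nonradioactive cell proliferation assay.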

Zaire ebolavirus = test: Antiviral activity against Ebola virus 1976 Mayinga infected in human HeLa cells pretreated for 1 hr followed by virus infection measured after 24 hrs by Hoechst staining-based immunofluorescence assay; format: functional, organism-based
Marburgvirus = test: Antiviral activity against Marburg virus Lake Victoria, 2005 Angola infected in human HeLa cells pretreated for 1 hr followed by virus infection measured after 24 hrs by Hoechst staining-based immunofluorescence assay; format: functional, organism-based, Lake Victoria marburgvirus; conditions: Orthomarburgvirus, Angola2005, HeLa
[6] = Selectivity index, ratio of CC50 for human HeLa cells to EC50 for Ebola virus 1976 Mayinga in human HeLa cells; format: toxicity, cell-based; conditions: read-out: Ratio CC50/EC50
[7] = Metabolic stability in human pooled plasma assessed as parent compound remaining at 20 uM after 60 mins by HPLC analysis; format: ADME, cell-free; conditions: read-out: Stability
Procedure, shortened: (§2)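 Stability is reported as % of compound remaining after 60 min incubation in plasma or liver microsomes, relative to t0.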

[8] = Metabolic stability in Sprague-Dawley rat pooled plasma assessed as parent compound remaining at 20 uM after 60 mins by HPLC analysis; format: ADME, cell-free; conditions: read-out: Stability; procedure, shortened: as §2
[9] = Metabolic stability in human liver microsomes assessed as parent compound remaining after 60 mins in presence of NADPH by HPLC analysis; format: ADME, Microsome; conditions: read-out: Stability; procedure, shortened: as §2
[10] = Metabolic stability in Fischer F344 rat liver microsomes assessed as parent compound remaining after 60 mins in presence of NADPH by HPLC analysis; format: ADME, Microsome; conditions: read-out: Stability; procedure, shortened: as §2
Cytochrome P450 3A4 = Cytochrome P450 3A4 (Homo sapiens, UniProt P08684); test: Inhibition of recombinant human CYP3A4 expressed in baculovirus infected insect cell microsomes using vivid DBOMF as substrate preincubated for 10 mins followed by substrate addition and measured after 25 mins in presence of […] by fluorescence assay; format: ADME
Chain of Cytochrome P450 3A4 (P08684 whole entry): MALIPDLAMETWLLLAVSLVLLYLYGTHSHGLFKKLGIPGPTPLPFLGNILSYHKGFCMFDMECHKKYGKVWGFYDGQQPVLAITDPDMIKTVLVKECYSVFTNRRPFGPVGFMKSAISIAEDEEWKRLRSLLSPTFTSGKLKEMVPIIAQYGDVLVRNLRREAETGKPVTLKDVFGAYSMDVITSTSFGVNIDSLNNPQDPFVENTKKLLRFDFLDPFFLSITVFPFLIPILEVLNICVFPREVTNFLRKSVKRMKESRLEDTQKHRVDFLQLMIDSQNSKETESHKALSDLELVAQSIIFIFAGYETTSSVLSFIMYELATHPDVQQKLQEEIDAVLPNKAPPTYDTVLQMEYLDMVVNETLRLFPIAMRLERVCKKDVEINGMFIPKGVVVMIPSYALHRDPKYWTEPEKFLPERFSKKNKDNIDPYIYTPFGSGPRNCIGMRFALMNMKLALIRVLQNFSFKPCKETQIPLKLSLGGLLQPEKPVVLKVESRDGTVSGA
Procedure, shortened: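 CYP3A4 inhibition IC50 is determined with 10 μM quinidine as positive inhibitor control, from three replicates; errors are estimated <10%.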

Cytochrome P450 2C9 = Cytochrome P450 2C9 (Homo sapiens, UniProt P11712); test: Inhibition of recombinant human CYP2C9 expressed in baculovirus infected insect cell microsomes using vivid BOMF as substrate preincubated for 10 mins followed by substrate addition and measured after 25 mins in presence of […] by fluorescence assay; format: ADME
Chain of Cytochrome P450 2C9 (P11712 whole entry): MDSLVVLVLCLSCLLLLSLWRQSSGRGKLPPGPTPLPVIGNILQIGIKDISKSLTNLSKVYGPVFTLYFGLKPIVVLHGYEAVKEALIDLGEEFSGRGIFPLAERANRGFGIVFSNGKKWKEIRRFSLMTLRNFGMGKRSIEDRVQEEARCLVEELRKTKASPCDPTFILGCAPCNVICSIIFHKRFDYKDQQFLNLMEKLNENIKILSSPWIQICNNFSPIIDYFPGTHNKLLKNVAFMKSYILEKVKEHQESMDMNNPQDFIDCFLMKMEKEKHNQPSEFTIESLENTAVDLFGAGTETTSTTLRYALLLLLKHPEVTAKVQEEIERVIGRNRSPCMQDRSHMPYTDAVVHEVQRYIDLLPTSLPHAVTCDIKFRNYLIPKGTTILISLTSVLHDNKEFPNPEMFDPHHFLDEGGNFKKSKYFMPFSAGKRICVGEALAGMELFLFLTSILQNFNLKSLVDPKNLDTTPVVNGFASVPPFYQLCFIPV
Procedure, shortened: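 CYP2C9 inhibition IC50 is determined with 30 μM sulfaphenazole as positive inhibitor control, from three replicates; errors are estimated <10%.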

Row | SMILES | EC50 [1] [nM] | inhibition (A549 [2]) [%] | EC50 [3] [nM] | inhibition (A549 [4]) [%] | selectivity ratio [5] | other results
1 | CC(c1ccc(C(=O)Nc2ccc(C3CCCCC3)cc2)cc1)N1CCCCC1 (stereo not drawn) | 330 | 99.3 | 850 | 88.9 | 390 | EC50 (Zaire ebolavirus): 1800 nM; EC50 (Marburgvirus): 5560 nM; selectivity ratio [6]: 54; remaining at 1 h, 20 µM [7]: 88%; remaining at 1 h, 20 µM [8]: 82%; remaining at 1 h [9]: 31%; remaining at 1 h [10]: 24%
2 | COC(=O)c1ccc(NC(=O)c2ccc(C(=O)N3CCCCC3)cc2)cc1 | – | 12.9 | – | 0 | – | –
3 | O=C(Nc1ccc(Cl)c(C(F)(F)F)c1)c1ccc(CN2CCCCC2)cc1 | 1520 | 99.6 | 1240 | 98.2 | 7 | –
4 | COC(=O)c1ccc(NC(=O)c2cccc(CN3CCCCC3)c2)cc1 | – | 13 | – | 5.9 | – | –
5 | CC(C)(C)c1ccc(NC(=O)c2ccc(CN3CCCCC3)cc2)c(C(C)(C)C)c1 | 480 | 99.5 | 2340 | 85 | 76 | EC50 (Zaire ebolavirus): 590 nM; EC50 (Marburgvirus): 2000 nM; selectivity ratio [6]: 227; remaining at 1 h, 20 µM [7]: 85%; remaining at 1 h, 20 µM [8]: 82%; remaining at 1 h [9]: 17%; remaining at 1 h [10]: 99%; IC50 (Cytochrome P450 3A4): > 100000 nM; IC50 (Cytochrome P450 2C9): 18600 nM
6 | O=C(Nc1ccc(C(F)(F)F)cc1)c1ccc(CN2CCCCC2)s1 | 5600 | 80.2 | 3650 | 70 | 9 | –
7 | O=C(c1ccc(CN2CCCCC2)cc1)N1CCc2cc(C(F)(F)F)ccc21 | – | 56.4 | – | 49.6 | – | –
8 | O=C(O)c1ccc(NC(=O)c2ccc(CN3CCCCC3)cc2)cc1 | – | 3.12 | – | 10.3 | – | –
9 | O=C(NCC1CCC(F)(F)CC1)c1ccc(CN2CCCCC2)cc1 | – | 42.9 | – | 23 | – | –
10 | O=C(Nc1ccc(C2CCCCC2)cc1)c1ccc(CN2CCCCC2)cc1 | 990 | 98.1 | 960 | 73.4 | 101 | –
11 | CC(C)c1ccc(NC(=O)c2ccc(CN3CCCCC3)cc2)cc1 | 2870 | 93.1 | 2100 | 67.5 | 10 | –
12 | O=C(Nc1ccc(C2CC2)cc1)c1ccc(CN2CCCCC2)cc1 | 4570 | 74.3 | 2650 | 66.2 | 22 | –
13 | O=C(Nc1ccc(N2CCC(F)(F)CC2)cc1)c1ccc(CN2CCCCC2)cc1 | 820 | 99.7 | 1880 | 88.8 | 69 | –
14 | CC1(C)CN(C(=O)c2ccc(CN3CCCCC3)cc2)c2ccccc21 | 2220 | 87.3 | 2900 | 21.4 | 33 | –
15 | COC(=O)c1ccc2c(c1)CCN2C(=O)c1ccc(CN2CCCCC2)cc1 | – | 41.7 | – | 51.2 | – | –
16 | CS(=O)(=O)Nc1ccc(NC(=O)c2ccc(CN3CCCCC3)cc2)cc1 | – | 3.91 | – | 6.81 | – | –
17 | COC(=O)c1ccc2c(c1)CCN2C(=O)c1ccc(CN2CCCCC2)s1 | – | 38.9 | – | 0 | – | –
18 | O=C(Nc1ccc(C2CCCCC2)cc1)c1ccc(CN2CCCCC2)c(F)c1 | 380 | 96.1 | 1330 | 71 | 382 | EC50 (Zaire ebolavirus): 1040 nM; EC50 (Marburgvirus): 16600 nM; selectivity ratio [6]: 128; remaining at 1 h, 20 µM [7]: 87%; remaining at 1 h, 20 µM [8]: 86%; remaining at 1 h [9]: 28%; remaining at 1 h [10]: 23%
19 | O=C(Nc1cccc(C(F)(F)F)c1)c1ccc(CN2CCCCC2)cc1 | 2970 | 82.2 | 1410 | 57.5 | 15 | –
20 | CC(c1ccc(C(=O)NCCOC2CCCCC2)cc1)N1CCCCC1 (stereo not drawn) | – | 52.4 | – | 42.5 | – | –
21 | COC(=O)c1cccc(NC(=O)c2ccc(CN3CCCCC3)cc2)c1 | – | 0 | – | 0 | – | –
